Laboratory results reported in PMC5892780 (RMD Open, 2018).

Tests used:
adults with gout [1] = experiment: Serum urate; format: in vivo, human
In short: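 Gout patients were dosed orally once daily after a standardised breakfast, 7 days per treatment period. Serum was sampled at screening, baseline (day –1) and weekly for 4 weeks, within 30 min predose and at preset intervals up to 24 h postdose. Emax is the maximum percent change from baseline. A mixed-effects model used treatment and period as fixed effects, subject as random effect and baseline as covariate; data were pooled across cohorts.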

adults with gout [2] = experiment: Urinary uric acid pharmacodynamics; format: in vivo, human
In short: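 Total-catch urine was collected on day –1, then weekly for 4 weeks, in 1 h up to 2 or 10 h intervals. On collection days subjects drank 240 mL water on waking, 240 mL with the dose, ~160 mL/h for 12 h and 240 mL at 22 h. ReUR, AeUR, CLUR and FEUA were derived per time point per 24-h collection. Analysis used a mixed-effects model with baseline covariate.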

adults with gout [3] = experiment: Urinary xanthine and hypoxanthine excretion; format: in vivo, human; conditions: febuxostat 40 mg alone; urine
In short: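 Urine from gout patients on once-daily oral treatment (total catch, day –1 and weekly for 4 weeks, with a fixed water-loading schedule) was assayed for xanthine and hypoxanthine by LC/MS/MS. Assay performance was monitored with quality control samples prepared in blank matrix. These analytes served as a marker of the functional activity of the 40 mg partner-drug dose.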

[4] = Plasma PK of febuxostat alone or in the presence of verinurad; format: in vivo, human; conditions: for GMR AUC0-24 / GMR Cmax: GMR (90% CI)
In short: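 Adults with gout took the test compounds orally once daily, about 30 min after a standardised breakfast (approximately 650 kcal, 35% fat), in 7-day treatment periods. Blood was drawn weekly for 4 weeks, within 30 min predose and at intervals up to 24 h postdose. Plasma was separated by centrifugation, extracted by protein precipitation and analysed by LC/MS/MS. Cmax and AUC0-24 were compared by mixed-effects model (treatment fixed, subject random).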

adults with gout [5] = experiment: Safety assessment; format: in vivo, human; conditions: febuxostat 80 mg-alone group
In short: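 Subjects (sUA ≥8 mg/dL, creatinine clearance ≥60 mL/min) received colchicine 0.6 mg flare prophylaxis. Once-daily oral dosing with the test compounds was given after a standardised breakfast. Safety was monitored throughout and at day 42 (±2) follow-up: AEs coded by MedDRA V.17.0, clinical laboratory tests, vital signs, ECGs and physical examinations.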

patients with gout = conditions: lesinurad 400 mg vs lesinurad 200 mg plus febuxostat or febuxostat alone; cited from earlier work
[6] = Plasma and urine PK of verinurad in the presence of febuxostat; format: in vivo, human; conditions: for Tmax: human, plasma, oral; for fe0-24: urine, geometric mean (95% CI)
humans = conditions: doses as low as 2.5 mg; cited from earlier work
[7] = febuxostat 40 mg + verinurad 2.5 mg vs febuxostat alone
[8] = febuxostat 40 mg + verinurad 5 mg vs febuxostat alone
[9] = febuxostat 40 mg + verinurad 20 mg vs febuxostat alone
[10] = febuxostat 80 mg + verinurad 2.5 mg vs febuxostat alone
[11] = febuxostat 80 mg + verinurad 5 mg vs febuxostat alone
[12] = febuxostat 80 mg + verinurad 10 mg vs febuxostat alone
[13] = febuxostat 80 mg + verinurad 15 mg vs febuxostat alone

## Cc1nc(-c2ccc(OCC(C)C)c(C#N)c2)sc1C(=O)O [febuxostat]
Adults with gout [1]; febuxostat 40 mg alone
  Emax, maximum percent decrease in sUA from baseline: 42%
Adults with gout [1]; febuxostat 80 mg alone
  Emax, maximum percent decrease in sUA from baseline: 55%
Adults with gout [2]; febuxostat 40 and 80 mg alone
  Mean maximum urinary uric acid excretion rate (ReUR) compared with baseline: reduced below baseline
Adults with gout [2]; febuxostat 40 or 80 mg administered alone
  Influence on FEUA: did not influence
Adults with gout [2]; febuxostat 40 or 80 mg administered alone, data not shown
  Influence on CLUR: did not influence
Adults with gout [3]
  Increase in mean excretion of hypoxanthine: 527%
  Increase in mean excretion of xanthine: 1965%
[4]; [7]
  GMR AUC0-24: 94.2 (88.1 to 101) %
  GMR Cmax: 91.2 (69.3 to 120) %
[4]; [8]
  GMR AUC0-24: 92.4 (89.0 to 95.8) %
  GMR Cmax: 85.6 (75.7 to 96.7) %
[4]; [9]
  GMR AUC0-24: 94.1 (89.4 to 99.0) %
  GMR Cmax: 114 (92.0 to 141) %
[4]; [10]
  GMR AUC0-24: 98.6 (94.5 to 103) %
  GMR Cmax: 146 (130 to 165) %
[4]; [11]
  GMR AUC0-24: 89.3 (82.8 to 96.3) %
  GMR Cmax: 89.9 (68.8 to 117) %
[4]; [12]
  GMR AUC0-24: 94.2 (90.7 to 97.9) %
  GMR Cmax: 101 (87.9 to 116) %
[4]; [13]
  GMR AUC0-24: 92.9 (84.1 to 103) %
  GMR Cmax: 123 (88.3 to 173) %
[4]; febuxostat 40 or 80 mg
  Febuxostat exposures alone vs in combination with verinurad: equivalence
Adults with gout [5]
  TEAE of severe intensity: a severe case of hypertriglyceridaemia

## O=C(O)CSc1nnc(Br)n1-c1ccc(C2CC2)c2ccccc12 [lesinurad]
Patients with gout
  Rates of renal adverse effects: increased rates of renal adverse effects

## CC(C)(Sc1ccncc1-c1ccc(C#N)c2ccccc12)C(=O)O [verinurad]
[6]; Median Tmax of verinurad, range over verinurad 2.5-20 mg with febuxostat 40 or 80 mg
  Tmax: 2.5 to 4 h
[6]; Tmax, verinurad 2.5 mg + febuxostat 40 mg, median (range)
  Tmax: 3.5 h
[6]; Tmax, verinurad 2.5 mg + febuxostat 80 mg, median (range)
  Tmax: 2.5 h
[6]; Tmax, verinurad 5 mg + febuxostat 40 mg, median (range)
  Tmax: 3.5 h
[6]; Tmax, verinurad 5 mg + febuxostat 80 mg, median (range)
  Tmax: 4 h
[6]; Tmax, verinurad 10 mg + febuxostat 40 mg, median (range)
  Tmax: 3 h
[6]; Tmax, verinurad 10 mg + febuxostat 80 mg, median (range)
  Tmax: 3 h
[6]; Tmax, verinurad 15 mg + febuxostat 40 mg, median (range)
  Tmax: 3 h
[6]; Tmax, verinurad 20 mg + febuxostat 40 mg, median (range)
  Tmax: 3 h
[6]; verinurad 2.5 mg + febuxostat 40 mg
  fe0-24: 0.661 (0.437 to 1.00) %
[6]; verinurad 2.5 mg + febuxostat 80 mg
  fe0-24: 0.622 (0.347 to 1.11) %
[6]; verinurad 2.5 mg with febuxostat 80 mg
  Verinurad Ae0-24 (amount excreted unchanged in urine): 15.5 µg
[6]; verinurad 5 mg + febuxostat 40 mg
  fe0-24: 0.657 (0.444 to 0.970) %
[6]; verinurad 5 mg + febuxostat 80 mg
  fe0-24: 0.640 (0.392 to 1.05) %
[6]; verinurad 10 mg + febuxostat 40 mg
  fe0-24: 0.810 (0.622 to 1.05) %
[6]; verinurad 10 mg + febuxostat 80 mg
  fe0-24: 1.03 (0.710 to 1.49) %
[6]; verinurad 15 mg + febuxostat 40 mg
  fe0-24: 0.692 (0.561 to 0.853) %
[6]; verinurad 15 mg + febuxostat 80 mg
  fe0-24: 0.816 (0.493 to 1.35) %
[6]; verinurad 20 mg + febuxostat 40 mg
  fe0-24: 0.717 (0.542 to 0.949) %
[6]; verinurad 20 mg with febuxostat 40 mg
  Verinurad Ae0-24 (amount excreted unchanged in urine): 143 µg
humans
  sUA lowering in humans: significant sUA lowering
